The target in experiment [1] is T1, Coagulation factor XIII A chain (Homo sapiens, UniProt P00488).
T1 sequence (P00488 whole entry): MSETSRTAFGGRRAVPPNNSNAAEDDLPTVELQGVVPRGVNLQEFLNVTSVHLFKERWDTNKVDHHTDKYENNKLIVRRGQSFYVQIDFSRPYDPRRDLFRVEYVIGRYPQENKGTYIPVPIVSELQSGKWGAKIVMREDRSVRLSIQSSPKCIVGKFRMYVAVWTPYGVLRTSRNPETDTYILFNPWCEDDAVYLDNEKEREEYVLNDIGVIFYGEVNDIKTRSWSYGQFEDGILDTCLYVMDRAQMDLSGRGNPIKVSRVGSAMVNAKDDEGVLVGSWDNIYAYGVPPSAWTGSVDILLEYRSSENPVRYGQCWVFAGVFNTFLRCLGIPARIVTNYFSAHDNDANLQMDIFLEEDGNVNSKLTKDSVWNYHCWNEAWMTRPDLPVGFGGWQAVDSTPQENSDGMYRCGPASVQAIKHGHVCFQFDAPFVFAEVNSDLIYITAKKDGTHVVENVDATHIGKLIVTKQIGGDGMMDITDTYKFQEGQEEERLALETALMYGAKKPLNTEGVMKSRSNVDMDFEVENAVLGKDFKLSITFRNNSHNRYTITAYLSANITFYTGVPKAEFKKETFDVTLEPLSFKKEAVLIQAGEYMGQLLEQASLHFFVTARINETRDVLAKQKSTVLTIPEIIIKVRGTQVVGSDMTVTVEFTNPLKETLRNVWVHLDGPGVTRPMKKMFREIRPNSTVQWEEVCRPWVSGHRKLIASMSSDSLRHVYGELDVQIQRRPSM
Put plainly: Inhibition of recombinant F13a (unknown origin) using H-Tyr-Glu(pNA)-Val-Lys-Val-Ile-Gly-NH2 as substrate by chromogenic assay.

Experiment [2] concerns the target T2, Coagulation factor XIII A chain (Homo sapiens) (UniProt P00488).
T2 sequence (whole entry): T1 sequence (P00488 whole entry)
The experiment in a line: Binding affinity to nonactivated recombinant F13A subunit (unknown origin) by microscale thermophoresis method. The method, boiled down: (§1)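 Carboxyfluorescein-labeled peptide (2 μM solution, before mixing) in 50 mM Tris-HCl pH 7.5, 0.9% w/v NaCl, with Tween-20 to 0.1% final. Mixed with an equal volume of protein (FXIIIa, FXIII-A or FXIII-B) in the same buffer, 15 concentrations spanning 3.1 μM to 0.1 nM. After 20 min incubation, the mixture was loaded into glass capillaries and thermophoresis read three times per capillary.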
(MST reads how a fluorescent partner responds to local heating, with and without ligand.)

In experiment [3] the target is T3, Coagulation factor XIII B chain (Homo sapiens) (UniProt P05160).
T3 sequence (whole entry): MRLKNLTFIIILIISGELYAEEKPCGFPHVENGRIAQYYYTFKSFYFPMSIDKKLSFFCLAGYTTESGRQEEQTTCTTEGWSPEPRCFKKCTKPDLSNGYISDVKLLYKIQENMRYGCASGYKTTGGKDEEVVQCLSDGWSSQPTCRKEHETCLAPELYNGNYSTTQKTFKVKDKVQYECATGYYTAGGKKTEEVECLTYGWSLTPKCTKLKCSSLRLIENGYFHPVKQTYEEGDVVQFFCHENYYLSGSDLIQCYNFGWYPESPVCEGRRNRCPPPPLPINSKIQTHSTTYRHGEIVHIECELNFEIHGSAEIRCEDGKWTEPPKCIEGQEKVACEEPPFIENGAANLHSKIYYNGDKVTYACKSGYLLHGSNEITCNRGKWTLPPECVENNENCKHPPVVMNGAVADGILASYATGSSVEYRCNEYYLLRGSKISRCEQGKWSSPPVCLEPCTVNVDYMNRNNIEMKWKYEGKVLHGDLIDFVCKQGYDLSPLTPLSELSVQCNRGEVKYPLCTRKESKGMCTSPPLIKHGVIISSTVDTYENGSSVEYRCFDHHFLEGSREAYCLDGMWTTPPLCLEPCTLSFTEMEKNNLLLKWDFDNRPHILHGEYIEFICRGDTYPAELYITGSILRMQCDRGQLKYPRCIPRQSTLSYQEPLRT
The experiment in a line: Binding affinity to nonactivated recombinant F13B subunit (unknown origin) by microscale thermophoresis method. The method, boiled down:
as §1

For experiment [4], the target named is T4, Protein-glutamine gamma-glutamyltransferase (Homo sapiens) (UniProt P21980).
T4 sequence (whole entry): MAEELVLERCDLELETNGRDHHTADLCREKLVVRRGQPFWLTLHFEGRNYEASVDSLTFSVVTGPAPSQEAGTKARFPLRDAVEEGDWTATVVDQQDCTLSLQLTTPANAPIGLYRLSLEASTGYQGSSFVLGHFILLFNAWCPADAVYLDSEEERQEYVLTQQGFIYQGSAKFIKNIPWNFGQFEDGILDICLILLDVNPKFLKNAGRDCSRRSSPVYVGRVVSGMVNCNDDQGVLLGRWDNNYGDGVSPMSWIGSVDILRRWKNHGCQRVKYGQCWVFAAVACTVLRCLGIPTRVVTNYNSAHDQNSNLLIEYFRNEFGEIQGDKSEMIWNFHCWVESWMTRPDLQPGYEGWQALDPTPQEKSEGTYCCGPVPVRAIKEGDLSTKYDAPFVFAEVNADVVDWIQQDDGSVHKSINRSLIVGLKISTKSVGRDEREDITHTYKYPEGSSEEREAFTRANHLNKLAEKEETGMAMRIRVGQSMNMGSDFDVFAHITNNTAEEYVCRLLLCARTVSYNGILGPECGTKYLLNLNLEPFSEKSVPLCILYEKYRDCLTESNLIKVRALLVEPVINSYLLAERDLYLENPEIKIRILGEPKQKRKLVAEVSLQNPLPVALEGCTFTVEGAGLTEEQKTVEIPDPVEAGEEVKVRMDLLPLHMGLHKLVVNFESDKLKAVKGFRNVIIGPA
The experiment in a line: Inhibition of human TGase-2 using fluorogenic FRET substrate at 10 uM.

Experiment [5] deals with T1, Coagulation factor XIII A chain. The experiment in a line: Binding affinity to recombinant F13A (unknown origin) by microscale thermophoresis method. The method, boiled down:
as §1

The source made the active and inactive calls. The rule behind the calls is not given here. Residues, ends and D or L forms follow the SMILES beside them. *: point of attachment. X1 = O=C(c1ccccc1-c1c2ccc(=O)cc-2oc2cc(O)ccc12)* Bounds are passed on as bounds.

For `CC[C@H](C)[C@H](NC(=O)[C@H](CC(=O)O)NC(=O)[C@H](CC(=O)O)NC(=O)[C@H](CCSC)NC(=O)[C@@H]1CCCN1C(=O)[C@H](CCCCN)NC(=O)[C@@H](NC(=O)[C@H](CC(C)C)NC(=O)[C@H](CCC(=O)O)NC(=O)[C@H](CO)NC(=O)[C@H](CCCNC(=N)N)NC(=O)[C@@H]1CCCN1C(=O)[C@H](CCCNC(=N)N)NC(=O)[C@H](CS)NC(=O)[C@H](CCC(N)=O)NC(=O)[C@@H]1CCCN1C(=O)[C@@H](NC(=O)[C@H](Cc1ccccc1)NC(=O)[C@H](C)N)[C@@H](C)CC)[C@@H](C)CC)C(=O)N[C@@H](Cc1ccc(O)cc1)C(=O)N[C@@H](CCC(N)=O)C(=O)N[C@@H](CCCNC(=N)N)C(=O)N1CCC[C@H]1C(=O)N[C@H](C(=O)N[C@@H](CCC(=O)O)C(=O)N[C@@H](Cc1ccccc1)C(=O)N1CCC[C@H]1C(=O)N[C@@H](CC(N)=O)C(=O)N[C@@H](CC(C)C)C(=O)N1CCC[C@H]1C(=O)N[C@@H](CC(C)C)C(=O)N[C@@H](CCCCN)C(=O)N1CCC[C@H]1C(=O)N[C@@H](CCCNC(=N)N)C(=O)N[C@@H](CCC(=O)O)C(=O)O)C(C)C` (H-AFIPQCRPRSELIKPMDDIYQRPVEFPNLPLKPRE-OH), the IC50 in experiment [1] is 1700 nM. Moreover, the outcome in experiment [2] and in experiment [3] was inactive.

Turning to `CC[C@H](C)[C@H](NC(=O)[C@H](CC(=O)O)NC(=O)[C@H](CC(=O)O)NC(=O)[C@H](CCSC)NC(=O)[C@@H]1CCCN1C(=O)[C@H](CCCCN)NC(=O)[C@@H](NC(=O)[C@H](CC(C)C)NC(=O)[C@H](CCC(=O)O)NC(=O)[C@H](CO)NC(=O)[C@H](CCCNC(=N)N)NC(=O)[C@@H]1CCCN1C(=O)[C@@H](N)CCCNC(=N)N)[C@@H](C)CC)C(=O)N[C@@H](Cc1ccc(O)cc1)C(=O)N[C@@H](CCC(N)=O)C(=O)N[C@@H](CCCNC(=N)N)C(=O)N1CCC[C@H]1C(=O)N[C@H](C(=O)N[C@@H](CCC(=O)O)C(=O)N[C@@H](Cc1ccccc1)C(=O)N1CCC[C@H]1C(=O)N[C@@H](CC(N)=O)C(=O)N[C@@H](CC(C)C)C(=O)N1CCC[C@H]1C(=O)N[C@@H](CC(C)C)C(=O)N[C@@H](CCCCN)C(=O)N1CCC[C@H]1C(=O)N[C@@H](CCCNC(=N)N)C(=O)N[C@@H](CCC(=O)O)C(=O)O)C(C)C` (H-RPRSELIKPMDDIYQRPVEFPNLPLKPRE-OH), in experiment [1], the IC50 was 2200 nM. The molecule also returned an inhibition in experiment [4] of less than 10%. The outcome in experiment [2] and in experiment [3] was inactive.

For the molecule `CC[C@H](C)[C@H](NC(=O)[C@H](CC(=O)O)NC(=O)[C@H](CC(=O)O)NC(=O)[C@H](CCSC)NC(=O)[C@@H]1CCCN1C(=O)[C@H](CCCCN)NC(=O)[C@@H](NC(=O)[C@H](CC(C)C)NC(=O)[C@H](CCC(=O)O)NC(=O)[C@@H](N)CO)[C@@H](C)CC)C(=O)N[C@@H](Cc1ccc(O)cc1)C(=O)N[C@@H](CCC(N)=O)C(=O)N[C@@H](CCCNC(=N)N)C(=O)N1CCC[C@H]1C(=O)N[C@H](C(=O)N[C@@H](CCC(=O)O)C(=O)N[C@@H](Cc1ccccc1)C(=O)N1CCC[C@H]1C(=O)N[C@@H](CC(N)=O)C(=O)N[C@@H](CC(C)C)C(=O)N1CCC[C@H]1C(=O)N[C@@H](CC(C)C)C(=O)O)C(C)C` (H-SELIKPMDDIYQRPVEFPNLPL-OH), the IC50 in experiment [1] came out at 1900 nM.

For the molecule `CC[C@H](C)[C@H](NC(=O)CNC(=O)[C@H](CCC(N)=O)NC(=O)[C@H](Cc1cnc[nH]1)NC(=O)[C@H](Cc1c[nH]c2ccccc12)NC(=O)[C@H](CCC(=O)O)NC(=O)[C@H](CCCCN)NC(=O)[C@H](CS)NC(=O)[C@@H]1CCCN1C(=O)[C@H](CC(C)C)NC(=O)[C@H](CC(C)C)NC(=O)[C@H](CCCCN)NC(=O)c1ccccc1-c1c2ccc(=O)cc-2oc2cc(O)ccc12)C(=O)N1CCC[C@H]1C(=O)N[C@@H](CC(N)=O)C(=O)N1CCC[C@H]1C(=O)N[C@@H](CCCNC(=N)N)C(=O)N[C@@H](CS)C(=O)N[C@@H](Cc1c[nH]c2ccccc12)C(=O)N[C@@H](CS)C(=O)NCC(=O)N[C@@H](C)C(=O)N[C@@H](CC(=O)O)C(=O)N[C@@H](CC(C)C)C(=O)N[C@@H](CCC(=O)O)C(=O)N[C@@H](CS)C(=O)N[C@@H](C)C(=O)N[C@@H](CCC(N)=O)C(=O)N[C@@H](CC(=O)O)C(=O)N[C@@H](CCC(N)=O)C(=O)N[C@@H](Cc1ccc(O)cc1)C(=O)N[C@@H](CS)C(=O)N[C@@H](C)C(=O)N[C@@H](Cc1ccccc1)C(=O)N[C@H](C(=O)N1CCC[C@H]1C(=O)N[C@@H](CCC(N)=O)C(=O)N[C@@H](CS)C(=O)O)[C@@H](C)CC` (X1-KLLPCKEWHQGIPNPRCWCGADLECAQDQYCAFIPQC-OH), the outcome in experiment [2] and in experiment [3] was inactive. The Kd in experiment [5] was less than 100 nM.

Regarding `CC[C@H](C)[C@H](NC(=O)[C@H](CC(=O)O)NC(=O)[C@H](CC(=O)O)NC(=O)[C@H](CCSC)NC(=O)[C@@H]1CCCN1C(=O)[C@H](CCCCN)NC(=O)[C@@H](NC(=O)[C@H](CC(C)C)NC(=O)[C@H](CCC(=O)O)NC(=O)[C@H](CO)NC(=O)[C@H](CCCNC(=N)N)NC(=O)[C@@H]1CCCN1C(=O)[C@H](CCCNC(=N)N)NC(=O)c1ccccc1-c1c2ccc(=O)cc-2oc2cc(O)ccc12)[C@@H](C)CC)C(=O)N[C@@H](Cc1ccc(O)cc1)C(=O)N[C@@H](CCC(N)=O)C(=O)N[C@@H](CCCNC(=N)N)C(=O)N1CCC[C@H]1C(=O)N[C@H](C(=O)N[C@@H](CCC(=O)O)C(=O)N[C@@H](Cc1ccccc1)C(=O)N1CCC[C@H]1C(=O)N[C@@H](CC(N)=O)C(=O)N[C@@H](CC(C)C)C(=O)N1CCC[C@H]1C(=O)N[C@@H](CC(C)C)C(=O)N[C@@H](CCCCN)C(=O)N1CCC[C@H]1C(=O)N[C@@H](CCCNC(=N)N)C(=O)N[C@@H](CCC(=O)O)C(=O)O)C(C)C` (X1-RPRSELIKPMDDIYQRPVEFPNLPLKPRE-OH), the outcome in experiment [2] and in experiment [3] was inactive. For the same molecule, the Kd in experiment [5] came out at 800 nM.

For orientation: IC50 means the midpoint of a concentration-inhibition curve. What is called inhibition is the share of the control response that was lost under treatment. Read a high inhibition as strong suppression. Broadly, the Kd is the constant that tells how readily two partners part at equilibrium.

The record behind these values is ChEMBL document CHEMBL3351848, “Novel insights into structure and function of factor XIIIa-inhibitor tridegin” (J Med Chem, 2014).
